{"data": "Results collected from several papers", "target": "Bone morphogenetic protein receptor type-2 (BMPR2, Homo sapiens, UniProt Q13873)", "Residues used in one study (Q13873 1-1038)": "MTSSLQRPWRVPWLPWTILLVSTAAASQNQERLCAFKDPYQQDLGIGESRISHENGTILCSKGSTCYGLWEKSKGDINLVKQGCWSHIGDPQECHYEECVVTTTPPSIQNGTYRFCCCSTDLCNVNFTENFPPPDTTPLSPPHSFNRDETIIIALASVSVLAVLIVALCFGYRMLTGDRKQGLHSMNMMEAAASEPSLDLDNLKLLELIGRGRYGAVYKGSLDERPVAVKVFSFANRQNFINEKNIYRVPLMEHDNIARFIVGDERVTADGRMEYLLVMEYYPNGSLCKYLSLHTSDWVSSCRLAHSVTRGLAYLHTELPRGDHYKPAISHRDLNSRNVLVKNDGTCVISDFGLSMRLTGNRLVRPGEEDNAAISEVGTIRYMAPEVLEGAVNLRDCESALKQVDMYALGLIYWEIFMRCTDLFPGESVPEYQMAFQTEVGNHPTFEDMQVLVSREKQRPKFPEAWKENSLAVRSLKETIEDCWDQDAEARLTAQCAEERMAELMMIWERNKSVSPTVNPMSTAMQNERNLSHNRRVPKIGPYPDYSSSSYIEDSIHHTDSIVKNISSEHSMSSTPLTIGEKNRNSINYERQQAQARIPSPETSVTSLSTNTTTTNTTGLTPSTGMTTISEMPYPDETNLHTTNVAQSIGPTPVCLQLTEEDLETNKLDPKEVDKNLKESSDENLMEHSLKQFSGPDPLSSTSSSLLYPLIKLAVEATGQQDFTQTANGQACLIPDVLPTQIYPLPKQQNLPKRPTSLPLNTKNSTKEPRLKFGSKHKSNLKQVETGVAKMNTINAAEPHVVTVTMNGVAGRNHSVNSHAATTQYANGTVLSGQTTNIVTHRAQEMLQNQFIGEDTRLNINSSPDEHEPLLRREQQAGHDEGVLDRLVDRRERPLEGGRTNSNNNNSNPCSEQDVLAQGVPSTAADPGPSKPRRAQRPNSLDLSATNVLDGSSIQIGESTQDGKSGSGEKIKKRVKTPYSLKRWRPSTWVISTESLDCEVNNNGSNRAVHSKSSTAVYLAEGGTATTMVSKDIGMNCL", "note": "Each line is one published result; the experiments were not run side by side."}
{"Compound": "O=C(c1ccc(Nc2ncc(Cl)c(-c3ccc(Cl)s3)n2)cc1)N1CCC(N2CCCC2)CC1", "observed": "binding", "method": "competition with immobilised ligand", "concentration": "1 µM", "remaining binding [%]": 28}
{"Compound": "C[C@@H]1CCN(c2nccc(-c3cnn4ncccc34)n2)C1", "observed": "binding", "concentration": "1 µM", "remaining binding [%]": 90}
{"Compound": "O=C(O)c1cc(-c2ccc(C3CCNCC3)cc2)c2ccc(-c3ccc(C(F)(F)F)cc3)cc2c1", "observed": "cell-free assay", "method": "competition with immobilised ligand", "concentration": "1 µM", "remaining binding [%]": 100}
{"Compound": "c1cncc(-c2cccc(Nc3nccc(NC4CCCCC4)n3)c2)c1", "observed": "binding", "method": "competition with immobilised ligand", "concentration": "10 µM", "remaining binding [%]": 40}
{"Compound": "N[C@@H]1CCN(c2nccc(-c3cnn4ncccc34)n2)C1", "observed": "binding", "concentration": "1 µM", "remaining binding [%]": 100}
{"Compound": "COc1cnc(Nc2cccc(S(N)(=O)=O)c2)nc1N1CCN(c2ccccc2)CC1", "observed": "binding", "method": "competition with immobilised ligand", "concentration": "1 µM", "remaining binding [%]": 0.1}
{"Compound": "CC(C)(C)c1ccc(-c2nc(CBr)nn2-c2cccc(O)c2)cc1", "observed": "cell-free assay", "method": "competition with immobilised ligand", "concentration": "10 µM", "remaining binding [%]": 81}
{"Compound": "CSc1cccnc1N1CCN(Cc2nc3ccccc3[nH]2)CC1", "observed": "cell-free assay", "method": "competition with immobilised ligand", "concentration": "1 µM", "remaining binding [%]": 80}
{"Compound": "O=C(Nc1c[nH]nc1C(=O)NC1CCNCC1)c1cc(F)cc(F)c1", "observed": "binding", "method": "competition with immobilised ligand", "concentration": "1 µM", "remaining binding [%]": 100}
{"Compound": "C[C@@H]1CN(c2ccc3ncc(-c4ccc5[nH]nc(C6CC6)c5c4)n3n2)C[C@H](C)O1", "observed": "binding", "method": "competition with immobilised ligand", "concentration": "50 nM", "remaining binding [%]": 89}
{"Compound": "CN(C)c1nccc(-c2cnn3ncccc23)n1", "observed": "binding", "concentration": "1 µM", "remaining binding [%]": 99}
{"Compound": "FC(F)(F)Oc1cccc(-c2cnc3ccc(-c4ccncc4)nn23)c1", "observed": "cell-free assay", "method": "competition with immobilised ligand", "concentration": "5 µM", "remaining binding [%]": 56}
{"Compound": "Cc1cnn2ncc(-c3ccnc(N(C)C)n3)c2c1", "observed": "binding", "concentration": "1 µM", "remaining binding [%]": 99}
{"Compound": "CNCc1ccccc1-c1csc([C@@H](C)Nc2nc(C)nc3cc(OC)c(OC)cc23)c1", "observed": "cell-free assay", "method": "competition with immobilised ligand", "concentration": "1 µM", "remaining binding [%]": 100}
{"Compound": "c1cnn2ncc(-c3ccnc(N4CCC45COC5)n3)c2c1", "observed": "binding", "concentration": "1 µM", "remaining binding [%]": 68}
{"Compound": "CCC(=N\\O)/C(C)=C/c1ccc(F)cc1", "observed": "cell-free assay", "method": "competition with immobilised ligand", "concentration": "1 µM", "remaining binding [%]": 81}
{"Compound": "F[C@@H]1CCN(c2nccc(-c3cnn4ncccc34)n2)C1", "observed": "binding", "concentration": "1 µM", "remaining binding [%]": 100}
{"Compound": "O=C(c1ccc(Nc2nccc(-c3cc4ccccc4s3)n2)cc1)N1CCC(N2CCCC2)CC1", "observed": "binding", "method": "competition with immobilised ligand", "concentration": "1 µM", "remaining binding [%]": 67}
{"Compound": "COc1cccc(CNC(=O)c2nc3scc(COCc4ccc(C(=O)O)cc4)c3c(=O)[nH]2)c1", "observed": "cell-free assay", "method": "competition with immobilised ligand", "concentration": "1 µM", "remaining binding [%]": 71.8}
{"Compound": "CN(CCCC(F)(F)F)c1nccc(-c2cnn3ncccc23)n1", "observed": "binding", "concentration": "1 µM", "remaining binding [%]": 97}
{"Compound": "CS(=O)(=O)c1cc(C2(NC(=O)c3cncc4c3cnn4-c3ccc(F)cc3)CC2)ccn1", "observed": "cell-free assay", "method": "competition with immobilised ligand", "concentration": "1 µM", "remaining binding [%]": 99}
{"Compound": "COc1ncc2cc3ccccc3nc2c1C#N", "observed": "cell-free assay", "method": "competition with immobilised ligand", "concentration": "5 µM", "remaining binding [%]": 100}
{"Compound": "NS(=O)(=O)c1cc(NC(=O)Cc2ccccc2)ccc1Oc1cccc(Cl)c1", "observed": "cell-free assay", "method": "competition with immobilised ligand", "concentration": "1 µM", "remaining binding [%]": 73}
{"Compound": "O=C(NCCCN1CCOCC1)c1ccc(Nc2nccc(-c3cc4ccccc4s3)n2)cc1", "observed": "binding", "method": "competition with immobilised ligand", "concentration": "1 µM", "remaining binding [%]": 66}
